Source: ChEMBL document CHEMBL1914364, “3-bromohomofascaplysin A, a fascaplysin analogue from a Fijian Didemnum sp. ascidian” (Bioorg Med Chem, 2011)

Columns and labels:
Plasmodium falciparum [1] = assay: Antimalarial activity against chloroquine- and mefloquine-resistant Plasmodium falciparum W2-Mef infected in human O-positive erythrocytes after 48 hrs; format: functional, organism-based
How it was run: (§1)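 Asynchronous W2-Mef cultures kept at 5% hematocrit in RPMI-1640-based malaria medium. Drugs were diluted in ½ log10 steps from 10 μM to 0.33 nM and grown in triplicate for 48 hr. Cells were stained 40 min with Hoechst 33342, thiazole orange, DiIC1-5 and propidium iodide, then read by flow cytometry; DNA/RNA levels assign ring, trophozoite and schizont stages. IC50 is taken from mean parasite counts relative to drug-free control wells.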

Plasmodium falciparum [2] = assay: Antimalarial activity against chloroquine- and mefloquine-resistant Plasmodium falciparum W2-Mef infected in human O-positive erythrocytes assessed as inhibition of schizonts growth after 48 hrs; format: functional, organism-based; how it was run: as §1
Plasmodium falciparum [3] = assay: Antimalarial activity against chloroquine- and mefloquine-resistant Plasmodium falciparum W2-Mef infected in human O-positive erythrocytes assessed as inhibition of ring-stage parasite growth after 48 hrs; format: functional, organism-based; how it was run: as §1
Plasmodium falciparum [4] = assay: Antimalarial activity against chloroquine- and mefloquine-resistant Plasmodium falciparum W2-Mef infected in human O-positive erythrocytes assessed as inhibition of trophozoites growth after 48 hrs; format: functional, organism-based; how it was run: as §1
L6 = assay: Cytotoxicity against rat L6 cells; format: cell-based
Plasmodium falciparum [5] = assay: Antimalarial activity against chloroquine- and pyrimethamine-resistant Plasmodium falciparum K1; format: functional, organism-based
[6] = Ratio of MIC for rat L6 cells to MIC for Plasmodium falciparum
Plasmodium falciparum [7] = assay: Ratio of IC50 for chloroquine- and mefloquine-resistant Plasmodium falciparum W2-Mef schizonts to IC50 for chloroquine- and mefloquine-resistant Plasmodium falciparum W2-Mef ring-stage parasite; format: functional
Plasmodium falciparum [8] = assay: Ratio of IC50 for chloroquine- and mefloquine-resistant Plasmodium falciparum W2-Mef trophozoites to IC50 for chloroquine- and mefloquine-resistant Plasmodium falciparum W2-Mef ring-stage parasite; format: functional

## CC(=O)C[C@]1(O)c2ccc(Br)cc2-[n+]2ccc3c([nH]c4ccccc43)c21
Plasmodium falciparum [1]
  IC50: 805 nM
Plasmodium falciparum [2]
  IC50: 765 nM
Plasmodium falciparum [3]
  IC50: 574 nM
Plasmodium falciparum [4]
  IC50: 1190 nM

## C[C@@H]1CC[C@H]2[C@@H](C)C(=O)O[C@@H]3O[C@@]4(C)CC[C@@H]1[C@]32OO4 [ARTEMISININ]
Plasmodium falciparum [1]
  IC50: 6.25 nM
Plasmodium falciparum [2]
  IC50: 5.91 nM
Plasmodium falciparum [3]
  IC50: 5.92 nM
Plasmodium falciparum [4]
  IC50: 6.46 nM

## O=C1c2ccccc2-[n+]2ccc3c([nH]c4ccccc43)c21.[Cl-] [FASCAPLYSIN CHLORIDE]
L6
  Activity: 2.5 µg/mL
Plasmodium falciparum [1]
  IC50: 48.2 nM
Plasmodium falciparum [5]
  IC50: 160 nM
[6]
  Ratio: 50
Plasmodium falciparum [2]
  IC50: 65.2 nM
Plasmodium falciparum [3]
  IC50: 7.82 nM
Plasmodium falciparum [4]
  IC50: 401 nM

## CC(=O)C[C@]1(O)c2ccccc2-[n+]2ccc3c([nH]c4ccccc43)c21.[Cl-] [HOMOFASCAPLYSINE A]
L6
  Activity: 1.1 µg/mL
Plasmodium falciparum [1]
  IC50: 105 nM
Plasmodium falciparum [5]
  IC50: 38 nM
[6]
  Ratio: 50
Plasmodium falciparum [7]
  Ratio IC50: 170
Plasmodium falciparum [2]
  IC50: 94 nM
Plasmodium falciparum [8]
  Ratio IC50: 450
Plasmodium falciparum [3]
  IC50: 0.55 nM
Plasmodium falciparum [4]
  IC50: 252 nM
